Measured values: ChEMBL document CHEMBL1125734, “Antioxidant activity of probucol and its analogues in hypercholesterolemic Watanabe rabbits” (1991)

How the values were obtained:
Format in all cases: functional
[1] = organism: Oryctolagus cuniculus; assay: Compound concentration in low-density lipoprotein (LDL).
Outline: (§1)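 Day-84 plasma (EDTA) from rabbits fed 1% drug in chow. LDL isolated by sequential ultracentrifugation at d = 1.019–1.063 g/mL, brought back to the original serum volume, and drug measured by HPLC. Molecules per particle calculated from LDL protein, taking apoB (mw 500 000) as one copy per particle. Mean ± SEM.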

[2] = organism: Oryctolagus cuniculus; assay: Compound was evaluated for the ability to lower total serum cholesterol levels in 4 Watanabe heritable hyperlipidemic (WHHL) rabbits on day 0.
Outline: (§2)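 Modified WHHL rabbits (British half-lop × WHHL cross, homozygous LDL-receptor deficient), age 14 ± 1 weeks, fed 100 g/day rabbit chow repelleted with compound at 1% (wt/wt), content checked by HPLC; controls got plain chow (n = 10). Total serum cholesterol measured enzymatically on days 0, 28, 56 and 84; group mean ± SEM (mg/dL).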

[3] = organism: Oryctolagus cuniculus; assay: Compound was evaluated for the ability to lower total serum cholesterol levels in 4 Watanabe heritable hyperlipidemic (WHHL) rabbits on day 28.; outline: as §2
[4] = organism: Oryctolagus cuniculus; assay: Compound was evaluated for the ability to lower total serum cholesterol levels in 4 Watanabe heritable hyperlipidemic (WHHL) rabbits on day 56.; outline: as §2
[5] = organism: Oryctolagus cuniculus; assay: Compound was evaluated for the ability to lower total serum cholesterol levels in 4 Watanabe heritable hyperlipidemic (WHHL) rabbits on day 84.; outline: as §2
[6] = organism: Oryctolagus cuniculus; assay: Prevention of Cu2+-induced lipid peroxidation of LDL.
Outline: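 LDL (d 1.019–1.063 g/mL) isolated from each drug-fed rabbit at day 84 and dialyzed against PBS. Incubated with 5 μM CuSO4 (final) at 37 °C for 3 h; reaction stopped with EDTA. 50 μg LDL treated with TCA and 0.67% TBA at 90 °C for 30 min. TBARS read at 532 nm against an MDA standard curve (0–5 nmol).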

[7] = organism: Oryctolagus cuniculus; assay: Compound concentration in serum.
Outline: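 Rabbits fed 1% (wt/wt) drug in chow (100 g/day) for 84 days. Serum taken at sacrifice on day 84 and extracted with ether/ethanol; extract dried under N2, redissolved, and run on reverse-phase C18 HPLC in acetonitrile/water (85/15) at 1.5 mL/min with detection at 240 nm. Results given as μg/mL, mean ± SEM.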

[8] = organism: Oryctolagus cuniculus; assay: % atherosclerotic lesions in WHHL rabbits.
Outline: (§3)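 WHHL rabbits (homozygous LDL-receptor deficient, British half-lop cross, 14 ± 1 weeks) fed 100 g/day chow containing 1% (wt/wt) drug for 84 days, then killed by iv pentobarbital. Aortas stained with Sudan IV; sudanophilic area in thoracic aorta quantified by digital image analysis from staining density. Values are percent lesion area per group.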

[9] = Molar content of compound in low-density lipoprotein (LDL) was obtained from the ratio of molecules to that of LDL particles.; outline: as §1
[10] = organism: Oryctolagus cuniculus; assay: Compound was evaluated for the ability to lower total serum cholesterol levels in 5 Watanabe heritable hyperlipidemic (WHHL) rabbits on day 0.; outline: as §2
[11] = organism: Oryctolagus cuniculus; assay: Compound was evaluated for the ability to lower total serum cholesterol levels in 5 Watanabe heritable hyperlipidemic (WHHL) rabbits on day 28.; outline: as §2
[12] = organism: Oryctolagus cuniculus; assay: Compound was evaluated for the ability to lower total serum cholesterol levels in 5 Watanabe heritable hyperlipidemic (WHHL) rabbits on day 56.; outline: as §2
[13] = organism: Oryctolagus cuniculus; assay: Compound was evaluated for the ability to lower total serum cholesterol levels in 5 Watanabe heritable hyperlipidemic (WHHL) rabbits on day 84.; outline: as §2
[14] = organism: Oryctolagus cuniculus; assay: Percent atherosclerotic lesions in WHHL rabbits.; outline: as §3

| Compound | Drug Conc (LDL) [1] [µg/mL] | Cholesterol Concentration [2] [mg/dL] | Cholesterol Concentration [3] [mg/dL] | Cholesterol Concentration [4] [mg/dL] | Cholesterol Concentration [5] [mg/dL] | Lipid peroxidation (nM MDA (mg LDL)-1) [6] | Drug Conc (serum) [7] [µg/mL] | Lesion [8] [%] | Molar content (Molecules (LDL particle)-1) [9] | Cholesterol Concentration [10] [mg/dL] | Cholesterol Concentration [11] [mg/dL] | Cholesterol Concentration [12] [mg/dL] | Cholesterol Concentration [13] [mg/dL] | Lesion [14] [%] |
| --- | --- | --- | --- | --- | --- | --- | --- | --- | --- | --- | --- | --- | --- | --- |
| CCCC(C)(Sc1cc(C(C)(C)C)c(O)c(C(C)(C)C)c1)Sc1cc(C(C)(C)C)c(O)c(C(C)(C)C)c1 | 23 | 685 | 885 | 796 | 782 | 30 | 42 | 53 | 6.2 | – | – | – | – | – |
| CCCCC(C)(Sc1cc(C)c(O)c(C(C)(C)C)c1)Sc1cc(C)c(O)c(C(C)(C)C)c1 | 3 | – | – | – | – | 33 | 6.4 | 81 | 0.7 | 1005 | 1042 | 1079 | 1095 | – |
| CC(C)(Sc1cc(C(C)(C)C)c(O)c(C(C)(C)C)c1)Sc1cc(C(C)(C)C)c(O)c(C(C)(C)C)c1 [PROBUCOL] | 41 | 658 | 728 | 731 | 698 | 25 | 56 | – | 11.3 | – | – | – | – | 47 |
| CC(C)(C)c1cc(SCSc2cc(C(C)(C)C)c(O)c(C(C)(C)C)c2)cc(C(C)(C)C)c1O | 65 | – | – | – | – | 16 | 135 | 39 | 20.3 | 890 | 905 | 766 | 734 | – |
